# From ChEMBL document CHEMBL2029341, “Synthesis and evaluation of indole-based chalcones as inducers of methuosis, a novel type of nonapoptotic cell death” (J Med Chem, 2012)
# Activity calls are given as the source filed them. No cut-off for these calls is given here.
# Experiments:
# [1] = system: U-251; test: Cytotoxicity against human U251 cells assessed as inhibition of colony formation at 10 uM treated for 48 hrs followed by washout measured after 2 weeks relative to control; assay type: functional
# How it was run: (§1)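 U251 cells at 2,500 per 100 mm dish; one day after plating, compound added for 48 h (10 μM, or graded concentrations), then removed and cultures refed every 2 d. Colonies >50 cells counted at two weeks after methanol fixation and crystal violet staining; percent of DMSO control dishes, mean ± S.D. of three dishes.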
# [2] = system: U-251; test: Induction of methuosis in human U251 cells assessed as induction of cellular vacuolization at 10 uM after 24 to 48 hrs by phase contrast microscopic analysis; assay type: functional, cell-based
# How it was run: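 U251 glioblastoma cells in DMEM with 10% FBS at 37 °C under 5% CO2. Compound added in DMSO at 10 μM one day after plating; vehicle-only controls. Live cells examined by phase-contrast microscopy at 24 and 48 h for phase-lucent cytoplasmic vacuoles, with cell rounding and detachment taken as methuosis hallmarks.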
# [3] = system: U-251; test: Cytotoxicity against human U251 cells assessed as reduction of cell viability at 10 uM after 48 hrs by MTT assay relative to control
# [4] = system: U-251; test: Cytotoxicity against human U251 cells assessed as colony formation at 10 uM treated for 48 hrs followed by washout measured after 2 weeks relative to control
# [5] = system: U-251; test: Induction of methuosis in human U251 cells assessed as induction of cellular vacuolization at 2.5 to 10 uM after 3 days by phase contrast microscopic analysis; assay type: functional, cell-based
# [6] = system: U-251; test: Induction of methuosis in human U251 cells assessed as induction of cellular vacuolization at 2.5 after 3 days by phase contrast microscopic analysis; assay type: functional, cell-based
# How it was run: (§2)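 One day after plating, U251 cells given 2.5 μM or 10 μM final compound or DMSO vehicle; live cells viewed by phase-contrast microscopy on three sequential days, without medium change or compound replenishment, for phase-lucent cytoplasmic vacuoles, rounding and detachment.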
# [7] = system: U-251; test: Induction of methuosis in human U251 cells assessed as induction of cellular vacuolization at 2.5 uM after 1 to 2 days by phase contrast microscopic analysis; assay type: functional, cell-based; how it was run: as §2
# [8] = system: U-251; test: Cytotoxicity against human U251 cells assessed as inhibition of colony formation at 2 to 10 uM treated for 48 hrs followed by washout measured after 2 weeks relative to control; assay type: functional, cell-based; how it was run: as §1
# [9] = system: U-251; test: Cytotoxicity against human U251 cells assessed as inhibition of colony formation at 5 to 20 uM treated for 48 hrs followed by washout measured after 2 weeks relative to control; assay type: functional, cell-based; how it was run: as §1
# [10] = system: U-251; test: Induction of methuosis in human temozolomide-resistant U251 cells assessed as induction of cellular vacuolization at 2.5 to 10 uM after 3 days by phase contrast microscopic analysis; assay type: functional, cell-based
# [11] = system: U-251; test: Cytotoxicity against human U251 cells after 48 hrs by MTT assay; conditions: U-251, 48 h
# [12] = system: U-251; test: Cytotoxicity against human U251 cells assessed as reduction of cell growth and viability at 2.5 to 10 uM after 3 days by cell counting
# [13] = system: U-251; test: Cytotoxicity against human temozolomide-resistant U251 cells assessed as reduction of cell viability at 2.5 to 10 uM after 48 hrs by colony formation assay
Compound,Activity [2],Activity [3],"level, % of control at 10 µM [4]",further results
COc1cc2c(/C=C/C(=O)c3ccncc3)c(C)[nH]c2cc1N=[N+]=[N-],,,,inhibition [1]: Active
COc1ccc2[nH]cc(/C=C/C(=O)c3ccncc3)c2c1,Active,58%,2%,
COc1ccc(C(=O)/C=C/c2c[nH]c3ccc(Br)cc23)cc1,inactive,,,
O=C(/C=C/c1c[nH]c2ccc(OCc3ccccc3)cc12)c1ccncc1,Active,56%,8%,
O=C(/C=C/c1c[nH]c2ccccc12)c1cccnc1,inactive,72%,71%,
O=C(NCCc1c[nH]c2ccc(Cl)cc12)c1cccnc1,inactive,,,
Cc1[nH]c2ccc(OCc3ccc(C(=O)O)cc3)cc2c1/C=C/C(=O)c1ccncc1,inactive,79%,71%,
COc1ccc2[nH]cc(/C=C/C(=O)c3cnccn3)c2c1,inactive,88%,96%,
Cc1[nH]c2ccccc2c1/C=C/C(=O)c1ccncc1,Active,24%,8%,Activity [5]: Active; Activity [6]: inactive; Activity [7]: Active; inhibition [8]: Active; inhibition [9]: Active; Activity [10]: Active; IC50 [11]: 4.8 µM; inhibition [12]: Active; Activity [13]: Active
Oc1cccc(/N=C/c2c[nH]c3ccccc23)c1,inactive,,,
O=C(/C=C/c1c[nH]c2ccccc12)c1ccc(Cl)cc1,inactive,,,
O=C(/C=C/c1c[nH]c2ccccc12)c1ccncc1,Active,58%,22%,
O=C(COc1ccccc1)c1c[nH]c2ccccc12,inactive,,,
O=C(/C=C/c1c[nH]c2ccc(O)cc12)c1ccncc1,inactive,107%,72%,
O=C(/C=C/c1c[nH]c2ccccc12)c1ccccn1,inactive,96%,53%,
O=C(/C=C/c1c[nH]c2ccccc12)c1ccccc1,inactive,109%,76%,
COc1ccc2[nH]cc(/C=C/C(=O)c3cccnc3)c2c1,inactive,90%,99%,
COc1ccc2c(c1)c(/C=C/C(=O)c1ccncc1)cn2C,Active,73%,52%,
Cc1[nH]c2ccc(O)cc2c1/C=C/C(=O)c1ccncc1,Active,101%,43%,
Cc1ccc(C(=O)/C=C/c2c[nH]c3ccccc23)cc1,inactive,,,
COC(=O)c1ccc(COc2ccc3[nH]c(C)c(/C=C/C(=O)c4ccncc4)c3c2)cc1,inactive,79%,76%,
Cc1[nH]c2ccc(N=[N+]=[N-])cc2c1/C=C/C(=O)c1ccncc1,,,,inhibition [1]: Active
